An excerpt weighted towards active compounds, which were near 5.9% of everything screened.
H69AR inhibit: blocks growth of human H69AR lung tumor cells; H69AR lung tumor viability, ATP luminescence, 72 h; stronger effect = lower value; viability, % at 10 µM; 85,000 compounds, 6% hits; AID 598;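 active means viability at or below 40%; inactive means viability above 40%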;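 further: multidrug resistant small cell line overexpressing MRP-1 efflux transporter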
Lung fibro prol: blocks proliferation of human lung fibroblasts | LL 47 human lung fibroblast viability, ATP luminescence; stronger effect = lower value | viability, % at 10 µM | 85,000 compounds, 1.1% hits | AID 719;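 active means viability at or below 50% in the single dose screen; inactive means viability above 50%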;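 further: compound exposure lasted 72 h before the ATP readout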
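test system = LL 47 human lung fibroblasts | amount = 1,150 fibroblasts seeded per well | medium = 15% FBS in IMEM | times = overnight cell rest, 72 h compound treatment at 37 °C | measured by = CellTiter-Glo luminescence measuring cellular ATP | read-out = viability percentage against median untreated-cell control | benchmarks = cell-only wells, no compound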
Jurkat viability: reduces viability or proliferation of Jurkat cells. Jurkat E6.1 viability, ATP luminescence, 48 h. inhibition, % at 4 µM. 56,000 compounds, 1.2% hits;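 active means inhibition above the mean inhibition of all tested compounds plus 3 SD, cut at about 28% in these data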
Pyk2 oligo antag: blocks oligomerization of human Pyk2 in cells. z-score (the deposit names both 25 µM and 10 µM). 99,000 compounds, 0.83% hits. Q14289. Q293 cells, Pyk2 FERM NanoBiT luminescence; stronger effect = lower value;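 active means Z-score of -3 or lower, scaled per plate to the spread of control and sample wells; inactive means z-score above -3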;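 further: negative z-score means lost luminescence so less FERM oligomerization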
HUVEC inhibit: blocks proliferation of human endothelial cells | 86,000 compounds, 1.1% hits | viability, % at 10 µM (by protocol) | HUVEC proliferation, CellTiter-Glo luminescence, 72 h; stronger effect = lower value;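 active means viability at or below 30%; inactive means viability above 30%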
MT1-MMP txn act: MT1-MMP promoter transcription activation; 86,000 compounds, 0.16% hits; HT1080 MT1-MMP promoter luciferase reporter, luminescence, overnight; stronger effect = higher value; AID 750; activation factor at 10 µM;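 active means activation factor of at least 2 for MT1-MMP transcription at 10 µM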
A number is an active result.

Results for COC(=O)c1ccc2c(=O)n(CCCCCC(=O)NCc3ccc4c(c3)OCO4)c(=O)[nH]c2c1 ?
H69AR inhibit: inactive; Lung fibro prol: inactive; Pyk2 oligo antag: inactive; HUVEC inhibit: inactive; MT1-MMP txn act: inactive

How did Cc1cc(NC(=O)c2cc(-c3ccncc3)nc3c(C)cccc23)no1 do in these assays?
H69AR inhibit: 24; Lung fibro prol: inactive; Jurkat viability: 78; Pyk2 oligo antag: inactive; HUVEC inhibit: inactive; MT1-MMP txn act: inactive

How did Cc1ccc(-c2nnc(-c3cccc(NC(=O)c4cccs4)c3)o2)cc1 do in these assays?
Pyk2 oligo antag: inactive

Results for COc1ccc(/C=N/n2cc(-c3ccc(OC)cc3)nc2N)cc1 ?
H69AR inhibit: 25; Lung fibro prol: inactive; Jurkat viability: inactive; Pyk2 oligo antag: inactive; HUVEC inhibit: inactive; MT1-MMP txn act: inactive

What do the screens show for `COc1ccc(S(=O)(=O)N(C)CC(=O)NCc2cccnc2)cc1Cl`?
H69AR inhibit: inactive; Lung fibro prol: inactive; Pyk2 oligo antag: inactive; HUVEC inhibit: inactive; MT1-MMP txn act: inactive

What do the screens show for `O=c1[nH]n(-c2cccc3cccnc23)c(=O)c2ccccc12`?
Lung fibro prol: inactive; Jurkat viability: inactive; Pyk2 oligo antag: inactive; HUVEC inhibit: inactive; MT1-MMP txn act: inactive

How did COc1ccc(CNC(=O)CSc2nc(-c3ccccc3)cc(-c3cccs3)c2C#N)cc1 do in these assays?
H69AR inhibit: inactive; Lung fibro prol: inactive; Pyk2 oligo antag: inactive; HUVEC inhibit: inactive; MT1-MMP txn act: inactive

What do the screens show for `CCOC(=O)C1CCN(C(=O)c2sc3nc(-c4ccc(F)cc4)cn3c2C)CC1`?
H69AR inhibit: 35; Lung fibro prol: inactive; Jurkat viability: inactive; Pyk2 oligo antag: inactive; HUVEC inhibit: inactive; MT1-MMP txn act: inactive

What do the screens show for `CC(C)OCCCNC(=O)c1c(N)n(/N=C/c2ccccn2)c2nc3ccccc3nc12`?
H69AR inhibit: 23; Lung fibro prol: inactive; Jurkat viability: inactive; Pyk2 oligo antag: inactive; HUVEC inhibit: inactive; MT1-MMP txn act: inactive

How did CC1(C)CC(=O)c2cc(C(=O)O)c(=O)n(-c3ccccc3)c2C1 do in these assays?
H69AR inhibit: inactive; Lung fibro prol: inactive; Pyk2 oligo antag: inactive; HUVEC inhibit: inactive; MT1-MMP txn act: inactive

Results for Cc1nc2ccccc2n1CCC(=O)Nc1cccc(F)c1 ?
H69AR inhibit: inactive; Lung fibro prol: inactive; Jurkat viability: inactive; Pyk2 oligo antag: inactive; HUVEC inhibit: inactive; MT1-MMP txn act: inactive

What do the screens show for `COc1cccc(/C=C2\C(=O)C(=O)c3ccccc32)c1`?
H69AR inhibit: 5.3; Lung fibro prol: inactive; Pyk2 oligo antag: inactive; HUVEC inhibit: inactive; MT1-MMP txn act: inactive

What do the screens show for `Cc1cc(C)c(C(=O)COc2cccnc2[N+](=O)[O-])cc1C`?
H69AR inhibit: 1.1; Lung fibro prol: inactive; Pyk2 oligo antag: inactive; HUVEC inhibit: inactive; MT1-MMP txn act: inactive

How did Cc1cccc(-c2cc3nc(C)cc(NCCCn4ccnc4)n3n2)c1 do in these assays?
H69AR inhibit: inactive; Lung fibro prol: inactive; Pyk2 oligo antag: inactive; HUVEC inhibit: inactive; MT1-MMP txn act: inactive

What do the screens show for `COCCn1cnc2c(c1=O)c1nc3ccccc3nc1n2/N=C/c1cccc(OC)c1OC`?
H69AR inhibit: 39; Lung fibro prol: inactive; Jurkat viability: inactive; HUVEC inhibit: inactive; MT1-MMP txn act: inactive

How did C=CCn1c(=O)/c(=C2/SC(C)=C(C)N2CC)s/c1=C1/C(=O)N(C)C(=S)N1c1ccccc1 do in these assays?
H69AR inhibit: inactive; Lung fibro prol: inactive; HUVEC inhibit: inactive; MT1-MMP txn act: inactive

What do the screens show for `CCCn1c(N)c(Sc2ccc(Cl)cc2)c(=O)n(CCC)c1=O`?
H69AR inhibit: inactive; Lung fibro prol: inactive; Jurkat viability: inactive; Pyk2 oligo antag: inactive; HUVEC inhibit: inactive; MT1-MMP txn act: inactive

What do the screens show for `Cc1[nH]nc2c1C(c1cccnc1)N(c1ccc(Br)cc1)C2=O` (centres undefined)?
H69AR inhibit: inactive; Lung fibro prol: inactive; Jurkat viability: inactive; Pyk2 oligo antag: -4; HUVEC inhibit: inactive; MT1-MMP txn act: inactive

Results for CC(=O)c1cccc(NC(=O)c2nccnc2C(=O)O)c1 ?
H69AR inhibit: inactive; Lung fibro prol: inactive; Jurkat viability: inactive; Pyk2 oligo antag: inactive; HUVEC inhibit: inactive; MT1-MMP txn act: inactive

What do the screens show for `Cc1cccc(OCC(=O)Nc2cccc(-c3nnc(-c4ccccc4)o3)c2)c1C`?
H69AR inhibit: 9.8; Lung fibro prol: inactive; Jurkat viability: inactive; Pyk2 oligo antag: inactive; HUVEC inhibit: inactive; MT1-MMP txn act: inactive

How did Cc1cc(C)nc(-n2nc(C)cc2NC(=O)CN2CCC(C)CC2)n1 do in these assays?
H69AR inhibit: 9.5; Lung fibro prol: inactive; Pyk2 oligo antag: inactive; HUVEC inhibit: inactive; MT1-MMP txn act: inactive

Compound activity from PubChem BioAssay.
